# According to ChEMBL document CHEMBL1641571, “Karavilagenin C derivatives as antimalarials” (Bioorg Med Chem, 2011):
# How the values were obtained:
# [1] = test system: Plasmodium falciparum; assay: Antimalarial activity against chloroquine-sensitive Plasmodium falciparum 3D7 infected in erythrocytes after 48 hrs by SYBR Green 1-based fluorescence assay; format: functional, organism-based; conditions: 3D7, 48 h
# [2] = test system: Plasmodium falciparum; assay: Antimalarial activity against chloroquine-resistant Plasmodium falciparum Dd2 infected in erythrocytes after 48 hrs by SYBR Green 1-based fluorescence assay; format: functional, organism-based; conditions: Dd2, 48 h
# [3] = test system: MCF7; assay: Cytotoxicity against human MCF7 cells after 24 hrs by MTT assay; format: functional, cell-based; conditions: MCF7, 24 h
# Summary of the method: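 MCF-7 breast cancer cells grown in RPMI 1640 with 10% heat-inactivated horse serum, 2 mM L-glutamine and antibiotics, 5% CO2, 37 °C. 2 × 10^4 cells per well exposed to increasing compound concentrations for 24 h at 37 °C. MTT added (5 mg/mL stock), 4 h, then 10% SDS overnight. OD read at 550 nm (ref 630 nm). IC50 from growth inhibition; mean ± SD, three experiments.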
# [4] = Selectivity index, ratio of IC50 for human MCF7 cells to IC50 for chloroquine-sensitive Plasmodium falciparum 3D7; format: toxicity, cell-based; conditions: read-out: Ratio IC50
# [5] = Selectivity index, ratio of IC50 for human MCF7 cells to IC50 for chloroquine-resistant Plasmodium falciparum Dd2; format: toxicity, cell-based; conditions: read-out: Ratio IC50
structure (smiles),measurement,setting,value
CO[C@H]1C=C2[C@@H](CC[C@H](OC(=O)c3ccc([N+](=O)[O-])cc3)C2(C)C)[C@]2(C)CC[C@]3(C)[C@@H]([C@H](C)C[C@H](C=C(C)C)OC(=O)c4ccc([N+](=O)[O-])cc4)CC[C@@]3(C)[C@H]12 [KARAVOATE J],IC50,[1],18.6 µM
same,IC50,[2],20.7 µM
same,IC50,[3],> 133 µM
same,selectivity ratio,[4],> 7.2
same,selectivity ratio,[5],> 6.43
CO[C@H]1C=C2[C@@H](CC[C@H](O)C2(C)C)[C@]2(C)CC[C@]3(C)[C@@H]([C@H](C)C[C@H](C=C(C)C)OC(=O)/C=C/c4ccccc4)CC[C@@]3(C)[C@H]12 [KARAVOATE O],IC50,[1],6.6 µM
same,IC50,[2],26.7 µM
same,IC50,[3],> 133 µM
same,selectivity ratio,[4],> 20.3
same,selectivity ratio,[5],> 5
CCC(=O)O[C@@H](C=C(C)C)C[C@@H](C)[C@H]1CC[C@@]2(C)[C@@H]3[C@@H](OC)C=C4[C@@H](CC[C@H](O)C4(C)C)[C@]3(C)CC[C@]12C [KARAVOATE C],IC50,[1],5.1 µM
same,IC50,[2],22 µM
same,IC50,[3],19.1 µM
same,selectivity ratio,[4],3.7
same,selectivity ratio,[5],0.9
CCCC(=O)O[C@@H](C=C(C)C)C[C@@H](C)[C@H]1CC[C@@]2(C)[C@@H]3[C@@H](OC)C=C4[C@@H](CC[C@H](O)C4(C)C)[C@]3(C)CC[C@]12C [KARAVOATE E],IC50,[1],3.5 µM
same,IC50,[2],0.6 µM
same,IC50,[3],73.8 µM
same,selectivity ratio,[4],20.8
same,selectivity ratio,[5],116
CO[C@H]1C=C2[C@@H](CC[C@H](OC(=O)c3ccccc3)C2(C)C)[C@]2(C)CC[C@]3(C)[C@@H]([C@H](C)C[C@H](C=C(C)C)OC(=O)c4ccccc4)CC[C@@]3(C)[C@H]12 [KARAVOATE H],IC50,[1],36.4 µM
same,IC50,[2],30.5 µM
same,IC50,[3],> 133 µM
same,selectivity ratio,[4],> 3.7
same,selectivity ratio,[5],> 4.4
CCCC(=O)O[C@H]1CC[C@@H]2C(=C[C@H](OC)[C@@H]3[C@@]2(C)CC[C@]2(C)[C@@H]([C@H](C)C[C@H](C=C(C)C)OC(=O)CCC)CC[C@@]32C)C1(C)C [KARAVOATE F],IC50,[1],6.9 µM
same,IC50,[2],8.4 µM
same,IC50,[3],> 133 µM
same,selectivity ratio,[4],> 19.4
same,selectivity ratio,[5],> 15.8
COc1ccc(C(=O)O[C@H]2CC[C@@H]3C(=C[C@H](OC)[C@@H]4[C@@]3(C)CC[C@]3(C)[C@@H]([C@H](C)C[C@H](C=C(C)C)OC(=O)c5ccc(OC)cc5)CC[C@@]43C)C2(C)C)cc1 [KARAVOATE N],IC50,[1],2.4 µM
same,IC50,[2],47.9 µM
same,IC50,[3],> 133 µM
same,selectivity ratio,[4],> 55.4
same,selectivity ratio,[5],> 2.8
CO[C@H]1C=C2[C@@H](CC[C@H](O)C2(C)C)[C@]2(C)C[C@@H](O)[C@]3(C)[C@@H]([C@H](C)C[C@@H](O)C=C(C)C)CC[C@@]3(C)[C@H]12 [CUCURBALSAMINOL C],IC50,[1],52.7 µM
same,IC50,[2],67.6 µM
same,IC50,[3],43.3 µM
same,selectivity ratio,[4],0.8
same,selectivity ratio,[5],0.6
CO[C@H]1C=C2[C@@H](CC[C@H](O)C2(C)C)[C@]2(C)CC[C@]3(C)[C@@H]([C@H](C)C[C@H](C=C(C)C)OC(=O)c4ccc([N+](=O)[O-])cc4)CC[C@@]3(C)[C@H]12 [KARAVOATE I],IC50,[1],2.6 µM
same,IC50,[2],0.5 µM
same,IC50,[3],> 133 µM
same,selectivity ratio,[4],> 51.4
same,selectivity ratio,[5],> 296
CO[C@H]1C=C2[C@@H](CC[C@H](O)C2(C)C)[C@]2(C)CC[C@]3(C)[C@@H]([C@H](C)C[C@H](C=C(C)C)OC(=O)c4ccc(Cl)cc4)CC[C@@]3(C)[C@H]12 [KARAVOATE K],IC50,[1],13.3 µM
same,IC50,[2],23.3 µM
same,IC50,[3],> 133 µM
same,selectivity ratio,[4],> 10
same,selectivity ratio,[5],> 5.7
CCC(=O)O[C@H]1CC[C@@H]2C(=C[C@H](OC)[C@@H]3[C@@]2(C)CC[C@]2(C)[C@@H]([C@H](C)C[C@H](C=C(C)C)OC(=O)CC)CC[C@@]32C)C1(C)C [KARAVOATE D],IC50,[1],1.5 µM
same,IC50,[2],0.4 µM
same,IC50,[3],> 133 µM
same,selectivity ratio,[4],> 89
same,selectivity ratio,[5],> 350
CO[C@H]1C=C2[C@@H](CC[C@H](OC(C)=O)C2(C)C)[C@]2(C)CC[C@]3(C)[C@@H]([C@H](C)C[C@H](C=C(C)C)OC(C)=O)CC[C@@]3(C)[C@H]12 [KARAVOATE B],IC50,[1],0.5 µM
same,IC50,[2],0.5 µM
same,IC50,[3],68.1 µM
same,selectivity ratio,[4],151
same,selectivity ratio,[5],126
CO[C@H]1C=C2[C@@H](CC[C@H](O)C2(C)C)[C@]2(C)CC[C@]3(C)[C@@H]([C@H](C)C[C@@H](O)C=C(C)C)CC[C@@]3(C)[C@H]12 [KARAVELAGENIN C],IC50,[1],10.4 µM
same,IC50,[2],11.2 µM
same,IC50,[3],16.7 µM
same,selectivity ratio,[4],1.6
same,selectivity ratio,[5],1.4
CO[C@H]1C=C2[C@@H](CC[C@H](O)C2(C)C)[C@]2(C)CC[C@]3(C)[C@@H]([C@H](C)C[C@H](C=C(C)C)OC(C)=O)CC[C@@]3(C)[C@H]12 [KARAVOATE A],IC50,[1],6.7 µM
same,IC50,[2],9.2 µM
same,IC50,[3],22.9 µM
same,selectivity ratio,[4],3.4
same,selectivity ratio,[5],2.5
CO[C@H]1C=C2[C@@H](CC[C@H](OC(=O)/C=C/c3ccccc3)C2(C)C)[C@]2(C)CC[C@]3(C)[C@@H]([C@H](C)C[C@H](C=C(C)C)OC(=O)/C=C/c4ccccc4)CC[C@@]3(C)[C@H]12 [KARAVOATE P],IC50,[1],65.2 µM
same,IC50,[2],56.6 µM
same,IC50,[3],> 133 µM
same,selectivity ratio,[4],> 2
same,selectivity ratio,[5],> 2.4
CO[C@H]1C=C2[C@@H](CC[C@H](OC(=O)c3ccc(Cl)cc3)C2(C)C)[C@]2(C)CC[C@]3(C)[C@@H]([C@H](C)C[C@H](C=C(C)C)OC(=O)c4ccc(Cl)cc4)CC[C@@]3(C)[C@H]12 [KARAVOATE L],IC50,[1],22.5 µM
same,IC50,[2],66 µM
same,IC50,[3],> 133 µM
same,selectivity ratio,[4],> 5.9
same,selectivity ratio,[5],> 2
COc1ccc(C(=O)O[C@@H](C=C(C)C)C[C@@H](C)[C@H]2CC[C@@]3(C)[C@@H]4[C@@H](OC)C=C5[C@@H](CC[C@H](O)C5(C)C)[C@]4(C)CC[C@]23C)cc1 [KARAVOATE M],IC50,[1],1.3 µM
same,IC50,[2],0.6 µM
same,IC50,[3],> 133 µM
same,selectivity ratio,[4],> 43.6
same,selectivity ratio,[5],> 215
